From ChEMBL document CHEMBL3797202, “Novel Oxindole Sulfonamides and Sulfamides: EPZ031686, the First Orally Bioavailable Small Molecule SMYD3 Inhibitor” (ACS Med Chem Lett, 2016) come the findings set out here.

Series [1] concerns the target T1, Histone-lysine N-methyltransferase EHMT1 (Homo sapiens) (UniProt Q9H9B1).
T1 sequence (whole entry): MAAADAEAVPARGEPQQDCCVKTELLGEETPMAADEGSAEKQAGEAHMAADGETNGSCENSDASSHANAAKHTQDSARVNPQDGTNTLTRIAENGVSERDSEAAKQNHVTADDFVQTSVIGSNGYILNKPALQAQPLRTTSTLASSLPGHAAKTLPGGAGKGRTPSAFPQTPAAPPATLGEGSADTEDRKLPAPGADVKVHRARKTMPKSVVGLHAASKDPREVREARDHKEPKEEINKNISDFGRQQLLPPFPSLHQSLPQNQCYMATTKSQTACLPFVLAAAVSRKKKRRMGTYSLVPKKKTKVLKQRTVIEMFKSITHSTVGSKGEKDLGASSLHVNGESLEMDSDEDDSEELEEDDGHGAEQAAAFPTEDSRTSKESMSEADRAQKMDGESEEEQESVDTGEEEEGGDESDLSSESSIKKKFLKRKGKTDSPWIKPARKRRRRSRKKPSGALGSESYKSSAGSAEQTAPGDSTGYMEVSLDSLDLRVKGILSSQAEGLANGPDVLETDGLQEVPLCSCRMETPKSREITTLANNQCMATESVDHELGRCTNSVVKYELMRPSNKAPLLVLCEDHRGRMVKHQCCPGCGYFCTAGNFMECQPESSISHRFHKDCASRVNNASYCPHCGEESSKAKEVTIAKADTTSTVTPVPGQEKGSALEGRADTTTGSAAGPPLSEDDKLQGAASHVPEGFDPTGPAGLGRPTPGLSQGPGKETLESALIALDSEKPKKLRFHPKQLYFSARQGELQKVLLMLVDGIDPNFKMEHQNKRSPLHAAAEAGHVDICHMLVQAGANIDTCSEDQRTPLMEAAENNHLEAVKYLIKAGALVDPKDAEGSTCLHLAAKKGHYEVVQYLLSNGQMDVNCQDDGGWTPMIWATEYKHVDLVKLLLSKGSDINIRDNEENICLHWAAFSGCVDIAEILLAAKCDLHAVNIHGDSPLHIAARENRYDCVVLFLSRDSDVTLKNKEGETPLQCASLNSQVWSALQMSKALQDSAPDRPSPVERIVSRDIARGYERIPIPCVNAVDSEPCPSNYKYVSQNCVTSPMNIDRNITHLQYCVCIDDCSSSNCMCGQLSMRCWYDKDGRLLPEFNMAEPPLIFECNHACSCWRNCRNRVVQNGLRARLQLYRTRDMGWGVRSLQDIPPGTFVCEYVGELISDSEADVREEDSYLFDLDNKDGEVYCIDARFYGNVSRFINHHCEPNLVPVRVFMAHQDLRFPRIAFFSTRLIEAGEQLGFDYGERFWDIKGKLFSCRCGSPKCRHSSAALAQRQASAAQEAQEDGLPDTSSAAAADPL
Description: Inhibition of EHMT1 (unknown origin) at 10 uM relative to control.

In series [2] the target is Protein arginine N-methyltransferase 6 (Homo sapiens) (UniProt Q96LA8). In words: Inhibition of PRMT6 (unknown origin) at 10 uM relative to control.
The target in series [3] is Protein arginine N-methyltransferase 8 (Homo sapiens) (UniProt Q9NR22). Description: Inhibition of PRMT8 (unknown origin) at 10 uM relative to control.
The target of series [4] is T2, Histone-lysine N-methyltransferase NSD2 (Homo sapiens) (UniProt O96028).
T2 sequence (whole entry): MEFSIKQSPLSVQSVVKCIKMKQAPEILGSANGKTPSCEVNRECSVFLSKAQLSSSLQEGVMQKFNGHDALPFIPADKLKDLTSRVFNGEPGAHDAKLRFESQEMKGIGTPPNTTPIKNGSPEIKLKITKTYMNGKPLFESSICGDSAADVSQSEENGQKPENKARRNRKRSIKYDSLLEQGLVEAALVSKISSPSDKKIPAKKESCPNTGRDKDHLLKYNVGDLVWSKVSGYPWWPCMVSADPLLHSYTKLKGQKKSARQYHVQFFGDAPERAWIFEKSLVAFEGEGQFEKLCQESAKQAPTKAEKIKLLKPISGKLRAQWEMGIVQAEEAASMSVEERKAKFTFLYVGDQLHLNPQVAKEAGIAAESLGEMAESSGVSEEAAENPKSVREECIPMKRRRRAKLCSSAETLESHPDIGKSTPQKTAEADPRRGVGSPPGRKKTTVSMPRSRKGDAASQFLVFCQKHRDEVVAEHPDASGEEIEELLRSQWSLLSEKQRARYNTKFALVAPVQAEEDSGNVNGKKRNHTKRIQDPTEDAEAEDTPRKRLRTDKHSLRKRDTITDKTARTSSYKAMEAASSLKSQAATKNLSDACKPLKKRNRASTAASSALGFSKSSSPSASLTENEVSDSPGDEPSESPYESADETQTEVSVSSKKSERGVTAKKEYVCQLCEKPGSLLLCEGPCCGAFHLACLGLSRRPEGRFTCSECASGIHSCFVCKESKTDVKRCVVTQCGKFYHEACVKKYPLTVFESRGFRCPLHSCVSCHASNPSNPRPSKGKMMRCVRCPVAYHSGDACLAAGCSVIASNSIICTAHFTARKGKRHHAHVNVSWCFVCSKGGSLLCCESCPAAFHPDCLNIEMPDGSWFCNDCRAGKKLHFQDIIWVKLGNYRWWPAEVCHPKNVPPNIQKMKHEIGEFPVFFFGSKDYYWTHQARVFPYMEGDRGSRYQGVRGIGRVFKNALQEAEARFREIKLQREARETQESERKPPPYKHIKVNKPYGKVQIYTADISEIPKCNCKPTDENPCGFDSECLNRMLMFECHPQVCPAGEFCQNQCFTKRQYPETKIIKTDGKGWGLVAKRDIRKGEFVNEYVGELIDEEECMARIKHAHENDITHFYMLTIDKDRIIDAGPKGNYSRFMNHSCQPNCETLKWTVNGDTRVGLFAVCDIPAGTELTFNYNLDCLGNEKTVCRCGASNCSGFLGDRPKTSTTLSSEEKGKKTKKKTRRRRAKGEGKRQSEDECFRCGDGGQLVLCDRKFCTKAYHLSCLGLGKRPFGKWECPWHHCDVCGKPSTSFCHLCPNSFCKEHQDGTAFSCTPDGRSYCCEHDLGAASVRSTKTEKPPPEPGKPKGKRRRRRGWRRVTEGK
In words: Inhibition of WHSC1 (unknown origin) at 10 uM relative to control.

The target in series [5] is N-lysine methyltransferase SMYD2 (Homo sapiens, UniProt Q9NRG4). Description: Inhibition of SMYD2 (unknown origin).
A short description of series [6]: Apparent permeability in human Caco2 cells at 10 uM incubated for 120 mins by LC-MS/MS analysis. In kind it is ADME, cell-based. Particulars: Caco-2. A digest of the protocol:
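Caco-2 cell monolayers; permeability measured in the apical-to-basolateral direction, with an efflux ratio also determined.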
(Passage across Caco-2 layers is used to estimate intestinal permeability.)

The nature of series [7]: Fraction unbound in CD1 mouse plasma at 1 uM incubated for 16 hrs by LC-MS/MS based equilibrium dialysis method. In kind it is ADME, cell-free. In general terms: In equilibrium dialysis free small molecules cross a membrane that holds back macromolecules.

One may read the inhibition as the drop in the measured response relative to a control, in per cent. A high value points to a response far below the control. One may read the IC50 as the concentration needed to halve the response being measured. By Papp is commonly meant the rate of passage across a membrane or cell layer, normalised by area and donor concentration. Broadly, the fraction unbound is free concentration divided by total concentration. A lower fraction unbound goes with little free substance.

Some results are limits rather than exact numbers.

Sequence of N-lysine methyltransferase SMYD2 (Q9NRG4 whole entry): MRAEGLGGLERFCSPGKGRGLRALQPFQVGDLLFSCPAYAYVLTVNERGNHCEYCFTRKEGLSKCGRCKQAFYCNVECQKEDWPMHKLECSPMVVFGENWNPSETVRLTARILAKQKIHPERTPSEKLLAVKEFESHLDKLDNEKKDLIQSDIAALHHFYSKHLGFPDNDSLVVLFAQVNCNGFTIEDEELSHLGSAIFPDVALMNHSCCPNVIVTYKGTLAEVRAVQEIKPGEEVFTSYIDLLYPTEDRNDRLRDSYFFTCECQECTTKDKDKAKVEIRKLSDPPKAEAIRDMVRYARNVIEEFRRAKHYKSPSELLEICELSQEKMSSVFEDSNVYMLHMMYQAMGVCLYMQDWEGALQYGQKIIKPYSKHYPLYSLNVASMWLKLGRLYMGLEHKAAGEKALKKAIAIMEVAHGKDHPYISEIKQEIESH
Sequence of Protein arginine N-methyltransferase 8 (Homo sapiens) (Q9NR22 2-394 limits assumed): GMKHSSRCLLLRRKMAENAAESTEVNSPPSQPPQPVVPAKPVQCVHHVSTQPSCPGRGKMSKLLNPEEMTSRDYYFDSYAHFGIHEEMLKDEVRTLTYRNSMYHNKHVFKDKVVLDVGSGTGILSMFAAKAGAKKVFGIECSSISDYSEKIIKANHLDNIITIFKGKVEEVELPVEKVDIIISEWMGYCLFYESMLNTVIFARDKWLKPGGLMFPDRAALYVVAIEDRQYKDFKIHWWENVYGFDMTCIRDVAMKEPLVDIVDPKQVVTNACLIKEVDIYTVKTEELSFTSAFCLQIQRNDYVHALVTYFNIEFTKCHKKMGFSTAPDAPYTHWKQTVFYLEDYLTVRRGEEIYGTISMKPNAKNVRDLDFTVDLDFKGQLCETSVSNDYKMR
Sequence of Protein arginine N-methyltransferase 6 (Homo sapiens) (Q96LA8 whole entry, looked up): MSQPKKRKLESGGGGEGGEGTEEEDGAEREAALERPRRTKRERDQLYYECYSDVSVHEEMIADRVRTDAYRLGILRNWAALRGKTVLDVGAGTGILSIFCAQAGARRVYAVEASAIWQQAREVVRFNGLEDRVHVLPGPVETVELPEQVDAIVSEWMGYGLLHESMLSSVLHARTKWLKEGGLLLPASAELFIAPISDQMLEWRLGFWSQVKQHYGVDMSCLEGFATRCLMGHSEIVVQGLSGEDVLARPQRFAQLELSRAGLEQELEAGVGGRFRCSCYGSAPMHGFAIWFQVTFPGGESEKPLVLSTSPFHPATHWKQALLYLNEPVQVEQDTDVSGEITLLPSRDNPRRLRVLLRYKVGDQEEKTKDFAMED

With `O=C1Cc2cc(C(=O)N[C@H]3C[C@H]4CC[C@@H](C3)N4S(=O)(=O)CC3CCN(CCCC(F)(F)F)CC3)c(Cl)cc2N1`, the inhibition in series [1], in series [2], in series [3] and in series [4] was under 30% throughout. In addition, in series [5], the IC50 is over 50 µM. In addition, the Papp at 2 h, 10 µM in series [6] turned out to be 0.64 ×10⁻⁶ cm/s. In addition, in series [7], the fraction unbound at 16 h, 1 µM was 0.53.

For `O=C1Cc2cc(C(=O)N[C@H]3C[C@H]4CC[C@@H](C3)N4S(=O)(=O)N3CCC(NCc4ccccc4)CC3)c(Cl)cc2N1`, the inhibition in series [1], in series [2], in series [3] and in series [4] was under 30% each time. The same molecule displayed an IC50 in series [5] of over 50 µM. Moreover, the Papp at 2 h, 10 µM in series [6] was found to be 0.34 ×10⁻⁶ cm/s. For the same molecule, in series [7], the fraction unbound at 16 h, 1 µM was determined as 0.32.
